Test results published in the RNAGym collection of RNA variant scans (doi:10.1126/science.aae0568).
This sample holds only a part of the variants without activity.

B1: tRNA (parent)
chain: GUUCCGUUGGCGUAAUGGUAACGCGUCUCCCUCCUAAGGAGAAGACUGCGGGUUCGAGUCCCGUACGGAACG

Variants of: B1
Test: yeast fitness relative to wild type (ratio to wild type); higher = fitter; tRNA-Arg(CCU), competitive growth, 37 C, YPD
How it was run: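 Gene amplicons from the start population and from each of six end populations were read by 100-nucleotide paired-end sequencing. Those end populations came from pooled Saccharomyces cerevisiae strains carrying tRNA-Arg(CCU) gene variants at the native locus, competed in YPD at 37°C for 24 hours. Fitness relative to wild type was worked out from changes in genotype frequencies. Genotypes needed ≥ 100 starting reads, and estimates < 0.5 were set to 0.5.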

First: GUUCCGUUGGCGUAAUGGUAACGCGUCUCCCUGCUAAGGAGAAGACUGCGGGAUCGAGUCCCGUACGGAACG
Second: GUUCCGUUGGCGUAAUGGUAACGCGUCUCCCUUCUAAGGGGAAGACUGCGGGUUCGAGUCCCGUACGGAACG
The yeast fitness of the first is lower: 0.65 for the first, 0.71 for the second.

Going from GUUCCGUUGGCGUAAUGGUAACGCGUCUCCCUUCUAAGGAGACGACUGCGGGUUCGAGUCCCCUACGGAACG to GUUCCGUUGGCGUAAUGGUAACGCGUCUCCCUUCUAAGGAGCAGACUGCGGGUUCGAGUCCCGUACGGAGCG, the yeast fitness rises from ≤ 0.5 to 0.75.

GUUCCGUUGGCGUAAUGGUAACGCGUCUCCCUUCUAAGGAGAAGACUGGGGGUUCGAGUGCGAUACGGAACG and GUUCCGUUGGCGUAAUGGUAACGCGUCUCCCUUCUACGGAGAAGACUGCGGGUUCGAGUCCCGUACUGUACG cannot be ordered by yeast fitness: ≤ 0.5 for the first, ≤ 0.5 for the second.

Going from GUUCCGUUGGCGUAAUGGUAACGCGUCUCCCUUCUAAGAAGAAGACUGCGGGUUCGGGUCCCGUAUGGAACG to GUUCCGUUGGCGUAAUGGUAACGCGUCUCCCUUCUAAGGAGAAGUCUGCGGGUUCGAGUCCCGUACGGAACG, the yeast fitness rises from 0.557 to 0.837.

Going from GUUCCGUUGGCGUAAUGGUAACGCGUCUCCCUUUUAAAGAGAAGACUGCGAGUUAGAGUCCCGUUCGGAACG to GUUCCGUUGGCGUAAUGGUAACGCGUCUCCCUUCUCAGGAGAGGACUGCGGGUUCGUGUCCCGUACGGAACG, the yeast fitness falls from 0.566 to ≤ 0.5.

First: GUUCCGUUGGCGUAAUGGUAACGCGUCUCCCUGCUAAGGAGAAGACGGCGGGUUCAGGUCCCGUACGGUACG
Second: GUUCCGUUGGCGUAAUGGUAACGCGUCUCCCUGCCAAGGAGAAGACUGCGGGUUCGAGACCCGUACGGAACG
The yeast fitness of the first is lower: ≤ 0.5 for the first, 0.594 for the second.

Going from GUUCCGUUGGCGUAAUGGUAACGCGUCUCCCUUCUAAGGAGAAGACUGCGGAUUCGAGUCCCGUACGGAACG to GUUCCGUUGGCGUAAUGGUAACGCGUCUCCCUGCUAAGGAGAAGACUGCGGGAUCGAGUUCCGUACGGAACG, the yeast fitness rises from 0.58 to 0.637.

Compared with GUUCCGUUGGCGUAAUGGUAACGCGUCUCCCUUCUAAGGAGAAGACUGCGGGUUUGAGUCCCGUACGGAUCG, GUUCCGUUGGCGUAAUGGUAACGCGUCUCCCUUCUCGGGAGAAGACUGCGGGUUCGAGUCCCGCACGGAACG is lower in yeast fitness: 0.627 for the first, ≤ 0.5 for the second.

First: GUUCCGUUGGCGUAAUGGUAACGCGUCUCCCUUCUAAGGAGAAGACUGCGGGUUCAACUCCCGUACGGAACG
Second: GUUCCGUUGGCGUAAUGGUAACGCGUCUCCCUUAUAAGGAGAAGACUGCGGGGACGAGUCCCGUACGGAACG
The yeast fitness of the first is higher: 0.589 for the first, 0.588 for the second.

First: GUUCCGUUGGCGUAAUGGUAACGCGUCUCCCUUCUAAGGAGAAGACUACGGGUUCGAGUCCCGUACGGAACG
Second: GUUCCGUUGGCGUAAUGGUAACGCGUCUCCCUUCUAAGGAGAAGACUGCGGGUUUGAGUCCCGUACGGAACG
The yeast fitness of the first is higher: 0.678 for the first, 0.586 for the second.

GUUCCGUUGGCGUAAUGGUAACGCGUCUCCCUUCUAAGGAGAAGACUGCGGGUUCGAGUCUCGUACGGGACG and GUUCCGUUGGCGUAAUGGUAACGCGUCUCCCUUCUAAGGAGAUGACUGCGGGUUUGAGUCCCGUACGGAACG cannot be ordered by yeast fitness: ≤ 0.5 for the first, ≤ 0.5 for the second.

Going from GUUCCGUUGGCGUAAUGGUAACGCGUCUCCCUUCCAAGGAGAAGACUGCGGGUUCGAGUCCCGUACGGAACG to GUUCCGUUGGCGUAAUGGUAACGCGUCUCCCUUCAAAGGAGAAGACUGCGGGUUCGAGUCCCGUACGGAACG, the yeast fitness falls from 0.579 to ≤ 0.5.

Compared with GUUCCGUUGGCGUAAUGGUAACGCGUCUCCCUUCUAAGGAGAAGACUGCAGCUUCGAGUCCCGUCCGGAACG, GUUCCGUUGGCGUAAUGGUAACGCGUCUCCCUUCUAAGGAGACGACUGCGGGUUCGAGUCCCGUACGGAACG is higher in yeast fitness: 0.564 for the first, 0.656 for the second.

First: GUUCCGUUGGCGUAAUGGUAACGCGUCUCCCUUCUAAGGAGAUGACUGCGGGUUCGAGUCCCGUACGGAACG
Second: GUUCCGUUGGCGUAAUGGUAACGCGUCUCCCUUCUAAGGAGAAGACAGCGGGUUCGAGUCCCGUACGGAACG
The yeast fitness of the first is higher: 0.898 for the first, 0.829 for the second.

First: GUUCCGUUGGCGUAAUGGUAACGCGUCUCCCUUCUAAGGAGAACACUGCGGGUUCGAGUUCCGUACGGGACG
Second: GUUCCGUUGGCGUAAUGGUAACGCGUCUCCCUUCUAAGGAGAAGAAUGCGGGUUGGAGUCCCGUACGGAACG
The yeast fitness of the first is lower: ≤ 0.5 for the first, 0.604 for the second.

GUUCCGUUGGCGUAAUGGUAACGCGUCUCCCUGCUAAGGAGAAGACUGCGGGUUCGAGUCCCGAACGGAACG and GUUCCGUUGGCGUAAUGGUAACGCGUCUCCCUUCUAAGGAGAUGACUGGCGGUUCGAGUGCCGUACGGAACG cannot be ordered by yeast fitness: ≤ 0.5 for the first, ≤ 0.5 for the second.

Going from GUUCCGUUGGCGUAAUGGUAACGCGUCUCCCUUCUAAGGAGAAGACUACGGGUUCGAGUUCCGGUCGGCACG to GUUCCGUUGGCGUAAUGGUAACGCGUCUCCCUUCUAAAGAGAAGAUUGCGGGUUCGAGUCCCGUACGGAACG, the yeast fitness falls from 0.571 to 0.562.

Going from GUUCCGUUGGCGUAAUGGUAACGCGUCUCCCUGCCAAGGAGAAGACUGCGGGUUCGAGACCCGUACGGUACG to GUUCCGUUGGCGUAAUGGUAACGCGUCUCCCUUCUGAGGAAAAGACUGCGGGUUCGAGUCGCGUACGGAACG, the yeast fitness falls from 0.657 to ≤ 0.5.

GUUCCGUUGGCGUAAUGGUAACGCGUCUCCCUUCUAAGGAGAAGACUGCGAGUUCGAGUCCCGUUCGGAACG and GUUCCGUUGGCGUAAUGGUAACGCGUCUCCCUUCUAAGGAGAUGACUGACGGUUCGAGUCUCGUAUGGAACG cannot be ordered by yeast fitness: ≤ 0.5 for the first, ≤ 0.5 for the second.

GUUCCGUUGGCGUAAUGGUAACGCGUCUCCCUUCUAAGGAGAUGACUGGCGGUUCGAGUCCCGUCCGGAACG and GUUCCGUUGGCGUAAUGGUAACGCGUCUCCCUCAUCAGGAGAAGACUGCGGGUUCGAGUCUCGAACGGAACG cannot be ordered by yeast fitness: ≤ 0.5 for the first, ≤ 0.5 for the second.

Going from GUUCCGUUGGCGUAAUGGUAACGCGUCUCCCUUCUAAGGAGAAGACUGCGGGUUCGAGUCCCGUUCGGAACG to GUUCCGUUGGCGUAAUGGUAACGCGUCUCCCUUCUAAGGAGAAGACUGCGGGUUCAAGUCGCGUAUGGAACG, the yeast fitness falls from 0.816 to ≤ 0.5.

Going from GUUCCGUUGGCGUAAUGGUAACGCGUCUCCCUUCUAAGCAGAAGACUGCGGGUUCGAGUCCCGUACGGAACG to GUUCCGUUGGCGUAAUGGUAACGCGUCUCCCUUCUAAGAAGAAGACUGCGGGUUCGAGUCCCGUACGGAACG, the yeast fitness rises from 0.622 to 0.626.

First: GUUCCGUUGGCGUAAUGGUAACGCGUCUCCCUUAUAAGGAGAAGACUGCGGGUUCGAGUCCCGUACGGAACG
Second: GUUCCGUUGGCGUAAUGGUAACGCGUCUCCCUUCUAAGGAGAAGACUGCGGGUUCGAGUCUCGUAGGGAACG
The yeast fitness of the first is higher: 0.574 for the first, 0.543 for the second.

Compared with GUUCCGUUGGCGUAAUGGUAACGCGUCUCCCUUAUAACGAGAAGACUGCGGAUUCGAGUCCCGUACGGAACG, GUUCCGUUGGCGUAAUGGUAACGCGUCUCCCUUCUAAGGAGCAGACUGCGGGUUCGAGUCCCGUACGGAACG is higher in yeast fitness: ≤ 0.5 for the first, 0.63 for the second.

Going from GUUCCGUUGGCGUAAUGGUAACGCGUCUCCCUUCUAAGGAGAAGACUGCGGGUUCGAGUCCCGUACGCAACG to GUUCCGUUGGCGUAAUGGUAACGCGUCUCCCUUCUAAGGAGAACACUGUGGGUUCGAGUCCCGUACGGAACG, the yeast fitness falls from 0.686 to 0.531.

Compared with GUUCCGUUGGCGUAAUGGUAACGCGUCUCCCUUCUAAGGAGAAGACUGCGGGUUCGAGUCCGGUACGGAACG, GUUCCGUUGGCGUAAUGGUAACGCGUCUCCCUUCUAAGGAGAAGACUGCGGGUUCGAGUCCAGUACGGAACG is higher in yeast fitness: 0.632 for the first, 0.824 for the second.

Compared with GUUCCGUUGGCGUAAUGGUAACGCGUCUCCCUGCUAAGGAGAAGACAGCGGGUUCGAGUCCCGUACGGAACG, GUUCCGUUGGCGUAAUGGUAACGCGUCUCCCUUCUAAGGAGAAGACUGCGGGUUCGAGUCCCGUCCGCAACG is lower in yeast fitness: 0.579 for the first, 0.504 for the second.

Going from GUUCCGUUGGCGUAAUGGUAACGCGUCUCCCUUCUAAGGAGAAGACUGGGGCUUCGAGUCCCGUACGGAACG to GUUCCGUUGGCGUAAUGGUAACGCGUCUCCCUUCUAAGGAGAAGACUGCGGGUCCGAAUCCCGUACGGAACG, the yeast fitness rises from 0.501 to 0.643.

First: GUUCCGUUGGCGUAAUGGUAACGCGUCUCCCUUCUCAGGAGAAGACUGCGGGUCCGAGUCCCGUACGGAACG
Second: GUUCCGUUGGCGUAAUGGUAACGCGUCUCCCUUCUAAGGAGCAGACUGCGGGUUCGAGUCCCGUACGUAACG
The yeast fitness of the first is lower: ≤ 0.5 for the first, 0.538 for the second.

GUUCCGUUGGCGUAAUGGUAACGCGUCUCCCUUCUAAGGAGAAGACUGCGGGUUCGGGUCCCGUAUGGAACG and GUUCCGUUGGCGUAAUGGUAACGCGUCUCCCUCAUCAGGAGAAGACUGCGGGUUCGAGUCCCGUACAGAACG cannot be ordered by yeast fitness: ≤ 0.5 for the first, ≤ 0.5 for the second.

Going from GUUCCGUUGGCGUAAUGGUAACGCGUCUCCCUUCUAAGGAGAAGACUGCGGGUUCGAGUCACCUGCGGAACG to GUUCCGUUGGCGUAAUGGUAACGCGUCUCCCUUCUAAGGAGAAGACUGCGGGUUCGAGUCCCGUACGGAUCG, the yeast fitness rises from 0.549 to 0.902.

First: GUUCCGUUGGCGUAAUGGUAACGCGUCUCCCUUCUAAGGAGAAGACUGCGGGUUCGAGUCCCGUACGGACCG
Second: GUUCCGUUGGCGUAAUGGUAACGCGUCUCCCUUCUAAGGAGAAGACUGCGGGUUCGAGUCCCGUUUGGAACG
The yeast fitness of the first is higher: 0.832 for the first, ≤ 0.5 for the second.

GUUCCGUUGGCGUAAUGGUAACGCGUCUCCCUUCUAAGGAGAAGACUGCGGGUUCGAGUCCUAUACGGAACG and GUUCCGUUGGCGUAAUGGUAACGCGUCUCCCUUAUAAGGAGACGACUACGGGUUCGAGUCCCGUACGGAACG cannot be ordered by yeast fitness: ≤ 0.5 for the first, ≤ 0.5 for the second.

GUUCCGUUGGCGUAAUGGUAACGCGUCUCCCUUCUAAGGAGAAGACAGCGGGUUCGAGUCCCAUACGGAACG and GUUCCGUUGGCGUAAUGGUAACGCGUCUCCCUUCUAAGGAGCAGACUGCGGGUUCGAGUCCCGCACGGAGCG cannot be ordered by yeast fitness: ≤ 0.5 for the first, ≤ 0.5 for the second.

First: GUUCCGUUGGCGUAAUGGUAACGCGUCUCCCUUCUAAGGAGAGGACUGCGGAUUCGAGUCCCGUACGGAACG
Second: GUUCCGUUGGCGUAAUGGUAACGCGUCUCCCUUCUAAGGAGAAGAUUGCGGGUUCGAGUCCCGUACGCAACG
The yeast fitness of the first is lower: ≤ 0.5 for the first, 0.615 for the second.

Compared with GUUCCGUUGGCGUAAUGGUAACGCGUCUCCCUUCUAAGGAGGAGAAUGCGGGUUCGAGUCCCGUACGGAACG, GUUCCGUUGGCGUAAUGGUAACGCGUCUCCCUUCUAAGGAGAACACUGCGGGUUCGAGUCCCGUACGGAACG is lower in yeast fitness: 0.644 for the first, 0.601 for the second.

First: GUUCCGUUGGCGUAAUGGUAACGCGUCUCCCUCAUACGGAGAAGACUGCGGGUUCGAGUCCCGUACGGAACG
Second: GUUCCGUUGGCGUAAUGGUAACGCGUCUCCCUUCUAAGGAGAAGUCUGCGGGUUCGAGUCCCGUACGAAACG
The yeast fitness of the first is higher: 0.713 for the first, 0.67 for the second.

For GUUCCGUUGGCGUAAUGGUAACGCGUCUCCCUUCUAAGGAAAAGACUGUGGGUUCGAGUCGCGUACGGAACG, the yeast fitness was ≤ 0.5.
